The results in this text go back to ChEMBL document CHEMBL4041491, “Imidazo[1,2-a]pyrazin-8-amine core for the design of new adenosine receptor antagonists: Structural exploration to target the A3 and A2A subtypes” (Eur J Med Chem, 2017).

For experiment [1], the target named is T1, Adenosine receptor A3 (Homo sapiens, UniProt P0DMS8). Put plainly: Antagonist activity at human A3 receptor expressed in CHO cells assessed as inhibition of CI-IB-MECA-mediated inhibition of cAMP production by [3H]cAMP competition binding based scintillation counting method. The class given is cell-based. In a few lines:
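hA3-transfected CHO cells (1 × 10^6/assay) in buffered saline pH 7.4 with adenosine deaminase and Ro 20-1724, preincubated 10 min at 37 °C. Antagonism of 100 nM Cl-IB-MECA inhibition of 1 µM forskolin-stimulated cAMP. cAMP measured by [3H]cAMP protein-binding assay. IC50 by sigmoid nonlinear regression, four independent experiments in triplicate, means ± SEM.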

The target in experiment [2] is T2, Adenosine receptor A1 (Homo sapiens) (UniProt P30542).
T2 sequence (whole entry): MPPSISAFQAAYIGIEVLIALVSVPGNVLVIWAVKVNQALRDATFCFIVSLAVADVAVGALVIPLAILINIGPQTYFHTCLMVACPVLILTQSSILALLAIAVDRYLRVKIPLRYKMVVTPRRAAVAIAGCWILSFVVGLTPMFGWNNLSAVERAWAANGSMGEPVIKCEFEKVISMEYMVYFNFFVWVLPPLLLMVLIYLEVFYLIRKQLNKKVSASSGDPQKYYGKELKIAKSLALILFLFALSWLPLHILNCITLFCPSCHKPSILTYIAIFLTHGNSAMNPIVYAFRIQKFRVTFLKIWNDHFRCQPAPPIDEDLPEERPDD
Kind of experiment: Displacement of [3H]DPCPX from human adenosine A1 receptor expressed in CHO cell membranes at 1 uM after 120 mins by scintillation counting method relative to control. The method, boiled down: (§1)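 hA1 CHO membranes (50 µg protein) with 1 nM [3H]DPCPX in 50 mM Tris HCl pH 7.4, 120 min at 25 °C. Six to eight antagonist concentrations, or 1 µM for percent inhibition. Nonspecific binding with 1 µM DPCPX. Ki via Cheng–Prusoff, four assays in duplicate, means ± SEM.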
For orientation: Displacement assays read how much labelled ligand stays bound in the presence of the test substance.

Experiment [3] deals with Hippocampus. Put plainly: Anti-ischemic activity in Wistar rat hippocampal slices assessed as latency time for 30 mins oxygen-glucose deprivation-induced occurrence of anoxic depolarization at 200 nM by electrophysiology method (reference value: 6.3 +/- 0.3 min).
Experiment [4] concerns Hippocampus. Kind of experiment: Anti-ischemic activity in Wistar rat model of 7 mins oxygen-glucose deprivation-induced cerebral ischemia assessed as recovery of fEPSP amplitude in CA1 region of hippocampal slices at 200 nM incubated for 15 mins prior to induction of oxygen-glucose deprivation and maintained during entire period of oxygen-glucose deprivation/reoxygenation subsequent incubation for 5 mins after OGD insult measured up to 15 mins by electrophysiology method. Format: functional, tissue-based. In a few lines:
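Rat hippocampal slices, CA1 stratum radiatum stimulated (80 μs, 0.066 Hz) at 40–50% of maximal fEPSP. Compound at 200 nM in aCSF, DMSO ≤0.05%, applied 15 min before, during and 5 min after 7-min OGD, then reperfusion in oxygenated aCSF. fEPSP amplitude expressed as % of mean over the 5 min before OGD.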

Experiment [5] addresses T1, Adenosine receptor A3. Put plainly: Displacement of [125I]AB-MECA from human adenosine A3 receptor expressed in CHO cell membranes after 120 mins by scintillation counting method. The method, boiled down:
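hA3 CHO membranes (50 µg protein) with 0.5 nM [125I]AB-MECA in 50 mM Tris HCl, 10 mM MgCl2, 1 mM EDTA, pH 7.4, 120 min at 4 °C. Six to eight ligand concentrations, or 1 µM for percent inhibition. Nonspecific binding with 1 µM AB-MECA; GF/B filtration. Ki by Cheng–Prusoff, four assays in duplicate, means ± SEM.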

In experiment [6] the target is T3, Adenosine receptor A2a (Homo sapiens, UniProt P29274). Put plainly: Displacement of [3H]ZM241385 from human adenosine A2A receptor expressed in CHO cell membranes at 1 uM after 60 mins by scintillation counting method relative to control. The method, boiled down: (§2)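 hA2A CHO membranes (50 µg protein) with 1 nM [3H]ZM241385 in 50 mM Tris HCl, 10 mM MgCl2, pH 7.4, 60 min at 4 °C. Six to eight antagonist concentrations, or 1 µM for percent inhibition. Nonspecific binding with 1 µM ZM241385. Ki via Cheng–Prusoff, four assays in duplicate, means ± SEM.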
T3 sequence (P29274 whole entry): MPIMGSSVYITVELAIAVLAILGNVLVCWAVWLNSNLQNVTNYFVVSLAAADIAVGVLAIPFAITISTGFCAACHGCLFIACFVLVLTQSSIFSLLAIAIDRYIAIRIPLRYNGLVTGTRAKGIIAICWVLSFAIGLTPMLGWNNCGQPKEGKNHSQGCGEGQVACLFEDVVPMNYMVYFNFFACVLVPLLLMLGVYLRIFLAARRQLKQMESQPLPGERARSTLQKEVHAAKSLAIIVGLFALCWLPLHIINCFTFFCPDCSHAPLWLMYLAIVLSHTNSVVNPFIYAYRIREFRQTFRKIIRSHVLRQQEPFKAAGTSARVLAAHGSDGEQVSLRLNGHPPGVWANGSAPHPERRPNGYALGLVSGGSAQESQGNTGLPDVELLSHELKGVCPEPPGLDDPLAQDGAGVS

The test system of experiment [7] is Hippocampus. Put plainly: Anti-ischemic activity in Wistar rat hippocampal slices assessed as peak amplitude of 30 mins oxygen-glucose deprivation-induced anoxic depolarization at 200 nM by electrophysiology method (reference value: -7.5 +/- 1.2 mV). The class given is functional. The method, boiled down: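 Rat hippocampal slices, extracellular d.c. recording in CA1 stratum radiatum. 30-min OGD, then reperfusion with oxygenated glucose aCSF. Compound at 200 nM, diluted from DMSO stock into aCSF, applied 15 min before, during and 5 min after OGD. AD latency in min from OGD onset; amplitude in mV at peak negativity. Mean ± SEM, n slices.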

Experiment [8] addresses T4, Adenosine receptor A2b (Homo sapiens) (UniProt P29275).
T4 sequence (whole entry): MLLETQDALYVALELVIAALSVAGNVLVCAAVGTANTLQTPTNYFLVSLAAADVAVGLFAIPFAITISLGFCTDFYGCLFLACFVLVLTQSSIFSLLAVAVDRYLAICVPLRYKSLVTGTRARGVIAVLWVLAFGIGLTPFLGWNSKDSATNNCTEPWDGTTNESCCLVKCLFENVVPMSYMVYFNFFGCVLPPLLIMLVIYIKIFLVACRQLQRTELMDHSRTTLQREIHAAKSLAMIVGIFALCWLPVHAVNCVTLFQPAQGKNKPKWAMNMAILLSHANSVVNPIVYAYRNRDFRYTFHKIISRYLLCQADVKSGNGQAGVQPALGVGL
Kind of experiment: Antagonist activity at human A2B receptor expressed in CHO cells assessed as inhibition of NECA-stimulated cAMP production at 1 uM by [3H]cAMP competition binding based scintillation counting method relative to control. Format: functional, cell-based. In a few lines:
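Transfected CHO cells (1 × 10^6/assay) in buffered saline pH 7.4 with adenosine deaminase 2 IU/ml and Ro 20-1724, preincubated 10 min at 37 °C. Test compound at 1 μM against 200 nM NECA-stimulated cAMP. TCA stop, ether extraction, cAMP measured by [3H]cAMP competition binding to bovine adrenal binding protein. Result given as percent inhibition.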

The target in experiment [9] is T5, Adenosine receptor A3 (Rattus norvegicus) (UniProt P28647).
T5 sequence (whole entry): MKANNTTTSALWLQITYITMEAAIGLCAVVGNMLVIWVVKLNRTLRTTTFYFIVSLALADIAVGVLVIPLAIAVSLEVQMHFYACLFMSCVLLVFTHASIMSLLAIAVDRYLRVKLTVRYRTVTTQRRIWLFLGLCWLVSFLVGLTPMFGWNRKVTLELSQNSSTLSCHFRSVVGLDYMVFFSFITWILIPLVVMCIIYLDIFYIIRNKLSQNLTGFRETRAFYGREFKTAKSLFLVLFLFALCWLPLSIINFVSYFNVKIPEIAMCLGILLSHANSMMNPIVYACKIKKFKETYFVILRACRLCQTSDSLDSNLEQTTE
Kind of experiment: Displacement of [125I]AB-MECA from rat adenosine A3 receptor expressed in HEK293 cell membranes at 1 uM after 120 mins by scintillation counting method relative to control. In a few lines: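 rA3 receptor in HEK293 membranes (10 μg protein), 0.5 nM [125I]AB-MECA, 50 mM Tris–HCl, 10 mM MgCl2, 1 mM EDTA, pH 7.4, 120 min at 25 °C. Nonspecific binding with 1 μM AB-MECA; filtration and scintillation counting. Percent inhibition of specific binding at 1 µM.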

The target of experiment [10] is T1, Adenosine receptor A3. Put plainly: Displacement of [125I]AB-MECA from human adenosine A3 receptor expressed in CHO cell membranes at 1 uM after 120 mins by scintillation counting method relative to control.
The target of another experiment is T6, Adenosine receptor A1 (Homo sapiens, UniProt P30542).
T6 sequence (P30542 whole entry): T2 sequence (whole entry)
Kind of experiment: Displacement of [3H]DPCPX from human adenosine A1 receptor expressed in CHO cell membranes after 120 mins by scintillation counting method. The method, boiled down: as §1

Experiment [11] deals with T3, Adenosine receptor A2a. Put plainly: Displacement of [3H]ZM241385 from human adenosine A2A receptor expressed in CHO cell membranes after 60 mins by scintillation counting method. The method, boiled down: as §2

Activity calls are given as the source filed them. The calls are words filed in the database; no cut-off is given here.

T1 sequence (P0DMS8 whole entry, looked up): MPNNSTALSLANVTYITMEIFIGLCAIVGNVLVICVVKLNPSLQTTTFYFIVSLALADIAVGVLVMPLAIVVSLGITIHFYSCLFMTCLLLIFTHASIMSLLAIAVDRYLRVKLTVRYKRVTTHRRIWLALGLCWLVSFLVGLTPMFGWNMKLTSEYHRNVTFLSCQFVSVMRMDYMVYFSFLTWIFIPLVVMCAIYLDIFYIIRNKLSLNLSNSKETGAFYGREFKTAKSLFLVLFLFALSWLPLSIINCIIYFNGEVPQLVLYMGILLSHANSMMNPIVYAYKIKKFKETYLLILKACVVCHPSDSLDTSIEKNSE

In the case of `O=C(Nc1nc(-c2ccccc2)cn2cc(-c3ccccc3)nc12)c1cccnc1`, the IC50 (usually the concentration at which inhibition is half-maximal) at Adenosine receptor A3 [1] stood at 0.172 µM. The inhibition (in general, the share of the control response that was lost under treatment) in experiment [2] is 11%; at Adenosine receptor A2a [6], 1%; in experiment [8] it was 3%; in experiment [9], 2%. For the same compound, the Time with Hippocampus [3] is listed as 8.2 min. Moreover, in the experiment with Hippocampus [4], the result was Active. Also, at Adenosine receptor A3 [5], the Ki (in general, the dissociation constant of the complex between target and ligand, obtained from inhibition or displacement) worked out at 0.054 µM. Also, in the experiment with Hippocampus [7], the Activity is reported as -7.1 mV.

For `Nc1nc(Br)cn2cc(-c3ccco3)nc12`, the figures for the inhibition (on Adenosine receptor A3 [10]; in [8]) were 28% and 29%, respectively. Further, the Ki on Adenosine receptor A1 came to 0.21 µM; on Adenosine receptor A2a [11], 0.265 µM.

Take `COc1ccc(C(=O)Nc2nc(-c3ccccc3)cn3cc(-c4ccccc4)nc23)cc1`: at Adenosine receptor A3 [1], the IC50 worked out at 0.073 µM. Further, the inhibition worked out at 6% in experiment [2], 8% at Adenosine receptor A2a [6], 1% in experiment [8] and 1% in experiment [9]. Also, affinity at Adenosine receptor A3 [5] was put at a Ki of 0.025 µM.

Regarding `Nc1nc(-c2ccccc2)cn2cc(-c3ccco3)nc12`, the inhibition on Adenosine receptor A3 [10] is 21%; in experiment [8] it was 10%. Besides, the Ki turned out to be 0.143 µM on Adenosine receptor A1 and 0.52 µM on Adenosine receptor A2a [11].

As to `O=C(Nc1nc(-c2ccccc2)cn2cc(-c3ccccc3)nc12)c1ccccc1`, at Adenosine receptor A3 [1], the IC50 is 0.235 µM. Moreover, the inhibition in experiment [2] was determined as 1%; at Adenosine receptor A2a [6], 1%; in experiment [8] it was 1%; in [9], 2%. The compound further displayed a Ki on Adenosine receptor A3 [5] of 0.082 µM.

For `Nc1nc(-c2ccccc2)cn2cc(-c3ccccc3)nc12`, the inhibition on Adenosine receptor A3 [10] came to 23%; in [8], 36%. Besides, the Ki turned out to be 0.18 µM on Adenosine receptor A1 and 0.31 µM at Adenosine receptor A2a [11].

With `Nc1nc(-c2ccco2)cn2cc(-c3ccco3)nc12`, the results for the inhibition (on Adenosine receptor A3 [10]; in [8]) were 38% and 30%, respectively. Also, the Ki at Adenosine receptor A1 amounted to 0.316 µM; at Adenosine receptor A2a [11], 0.854 µM.

Turning to `O=C(c1ccccc1)N(C(=O)c1ccccc1)c1nccn2cc(-c3ccccc3)nc12`, the IC50 at Adenosine receptor A3 [1] was found to be 0.187 µM. Further, the inhibition in experiment [2] came out at 4%; at Adenosine receptor A2a [6], 5%; in [8], 3%; in experiment [9], 1%. The Ki at Adenosine receptor A3 [5] worked out at 0.064 µM.

Take `O=C(Nc1nccn2cc(-c3ccccc3)nc12)c1ccccc1`: the IC50 on Adenosine receptor A3 [1] stood at 0.163 µM. In addition, the inhibition in experiment [2] was 18%; on Adenosine receptor A2a [6] it was 1%; in experiment [8] it was 2%; in experiment [9], 2%. The compound also displayed a Ki at Adenosine receptor A3 [5] of 0.052 µM.
